The source made the active and inactive calls. No cut-off for these calls is given here.

Assay [1] concerns HeLa S3. The experiment in a line: Selectivity ratio of IC50 for HDAC2 in human HeLaS3 cells to IC50 for HDAC6 in human HeLaS3 cells. It is filed as cell-based. In outline:
(§1)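 Ratio of IC50 values measured with the ELISA-based HDAC activity assay using mammalian-derived HDAC isoforms. Each IC50 is the mean of at least two independent trials with standard error.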

For assay [2], the system named is HeLa S3. The experiment in a line: Selectivity ratio of IC50 for HDAC3 in human HeLaS3 cells to IC50 for HDAC6 in human HeLaS3 cells. Type of assay: cell-based. In a few lines:
as §1

For assay [3], the system named is HeLa S3. The experiment in a line: Selectivity ratio of IC50 for HDAC2 in human HeLaS3 cells to IC50 for full length human C-terminal His-tag HDAC8 expressed in baculovirus expression system.
Another assay concerns the target Histone deacetylase 2 (Homo sapiens, UniProt Q92769). Nature of the assay: Inhibition of HDAC2 in human HeLaS3 cells preincubated for 15 mins followed by HDAC-Glo substrate addition measured after 30 to 45 mins by ELISA. Type of assay: cell-based, HeLa S3. For orientation: ELISA stands for enzyme-linked immunosorbent assay.
For another assay, the target named is Histone deacetylase 1 (Homo sapiens, UniProt Q13547). The experiment in a line: Inhibition of HDAC1 in human HeLaS3 cells preincubated for 15 mins followed by HDAC-Glo substrate addition measured after 30 to 45 mins by ELISA. It is filed as cell-based, HeLa S3.
Chain of Histone deacetylase 1 (Q13547 whole entry): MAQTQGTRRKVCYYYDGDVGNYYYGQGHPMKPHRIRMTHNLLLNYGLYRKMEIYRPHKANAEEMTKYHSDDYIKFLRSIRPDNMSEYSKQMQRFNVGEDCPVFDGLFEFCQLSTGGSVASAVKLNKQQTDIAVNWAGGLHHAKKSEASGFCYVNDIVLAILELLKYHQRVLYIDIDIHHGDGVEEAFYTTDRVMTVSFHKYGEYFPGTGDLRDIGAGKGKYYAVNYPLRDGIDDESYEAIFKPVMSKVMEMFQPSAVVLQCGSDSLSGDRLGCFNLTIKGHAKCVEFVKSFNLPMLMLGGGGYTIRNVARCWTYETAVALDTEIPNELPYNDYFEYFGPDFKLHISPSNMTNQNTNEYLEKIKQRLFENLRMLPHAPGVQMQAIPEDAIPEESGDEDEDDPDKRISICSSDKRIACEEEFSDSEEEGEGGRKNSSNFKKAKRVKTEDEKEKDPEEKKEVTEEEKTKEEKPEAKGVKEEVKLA
For another assay, the target named is Histone deacetylase 3 (Homo sapiens, UniProt O15379). The experiment in a line: Inhibition of HDAC3 in human HeLaS3 cells preincubated for 15 mins followed by HDAC-Glo substrate addition measured after 30 to 45 mins by ELISA. It is filed as cell-based, HeLa S3.
Chain of Histone deacetylase 3 (O15379 whole entry): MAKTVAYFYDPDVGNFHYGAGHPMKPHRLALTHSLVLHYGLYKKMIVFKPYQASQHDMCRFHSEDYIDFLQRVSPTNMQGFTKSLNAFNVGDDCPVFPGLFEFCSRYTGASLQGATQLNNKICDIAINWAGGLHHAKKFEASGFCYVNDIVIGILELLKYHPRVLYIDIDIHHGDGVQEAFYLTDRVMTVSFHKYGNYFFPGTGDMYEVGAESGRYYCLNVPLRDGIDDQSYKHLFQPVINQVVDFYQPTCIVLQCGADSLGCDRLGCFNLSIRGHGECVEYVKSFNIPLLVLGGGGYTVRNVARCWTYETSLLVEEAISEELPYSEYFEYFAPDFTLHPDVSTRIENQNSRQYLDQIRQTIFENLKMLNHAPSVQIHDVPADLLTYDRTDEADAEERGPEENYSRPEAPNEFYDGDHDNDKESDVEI
Assay [4] has as its system HeLa S3. The experiment in a line: Selectivity ratio of IC50 for HDAC1 in human HeLaS3 cells to IC50 for HDAC6 in human HeLaS3 cells. Type of assay: cell-based. In outline:
as §1

In assay [5] the test system is HeLa S3. The experiment in a line: Selectivity ratio of IC50 for HDAC1 in human HeLaS3 cells to IC50 for full length human C-terminal His-tag HDAC8 expressed in baculovirus expression system.
The target of assay [6] is T1, Protein deacetylase HDAC6 (Homo sapiens, UniProt Q9UBN7).
T1 sequence (Q9UBN7 whole entry): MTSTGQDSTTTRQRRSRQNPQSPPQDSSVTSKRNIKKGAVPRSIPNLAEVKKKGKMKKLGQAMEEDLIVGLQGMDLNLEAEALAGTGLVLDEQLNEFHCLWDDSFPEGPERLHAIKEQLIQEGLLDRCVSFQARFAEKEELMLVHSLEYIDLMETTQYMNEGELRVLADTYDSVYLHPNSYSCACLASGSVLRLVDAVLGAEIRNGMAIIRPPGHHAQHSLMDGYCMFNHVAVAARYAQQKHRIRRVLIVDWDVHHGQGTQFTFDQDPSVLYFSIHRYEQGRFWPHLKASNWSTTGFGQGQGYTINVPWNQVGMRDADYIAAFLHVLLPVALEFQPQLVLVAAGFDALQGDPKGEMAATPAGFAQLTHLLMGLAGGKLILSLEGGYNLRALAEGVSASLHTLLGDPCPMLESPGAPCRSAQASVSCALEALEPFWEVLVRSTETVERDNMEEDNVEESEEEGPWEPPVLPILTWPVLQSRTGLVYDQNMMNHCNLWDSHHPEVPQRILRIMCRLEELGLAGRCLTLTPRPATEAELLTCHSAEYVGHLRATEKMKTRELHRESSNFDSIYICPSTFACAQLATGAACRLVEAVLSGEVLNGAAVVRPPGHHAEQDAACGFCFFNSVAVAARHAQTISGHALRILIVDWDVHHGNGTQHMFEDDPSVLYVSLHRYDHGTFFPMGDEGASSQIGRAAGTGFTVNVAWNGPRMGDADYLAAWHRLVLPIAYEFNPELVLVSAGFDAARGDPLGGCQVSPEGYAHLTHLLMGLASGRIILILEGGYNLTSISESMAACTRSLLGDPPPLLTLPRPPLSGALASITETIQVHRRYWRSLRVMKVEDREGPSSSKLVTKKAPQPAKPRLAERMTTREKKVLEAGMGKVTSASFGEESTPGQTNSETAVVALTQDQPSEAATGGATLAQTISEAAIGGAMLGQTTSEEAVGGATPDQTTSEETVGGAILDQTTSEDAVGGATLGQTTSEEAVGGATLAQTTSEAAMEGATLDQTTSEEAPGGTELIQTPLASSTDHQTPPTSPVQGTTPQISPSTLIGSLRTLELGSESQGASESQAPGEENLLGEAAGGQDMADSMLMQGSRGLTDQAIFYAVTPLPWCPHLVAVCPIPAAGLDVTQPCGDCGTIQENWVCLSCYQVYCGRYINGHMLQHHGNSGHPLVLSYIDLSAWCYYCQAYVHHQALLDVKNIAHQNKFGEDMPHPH
The experiment in a line: Inhibition of HDAC6 in human HeLaS3 cells preincubated for 15 mins followed by HDAC-Glo substrate addition measured after 30 to 45 mins by ELISA. It is filed as cell-based, HeLa S3.

Assay [7] concerns the target T2, Protein deacetylase HDAC6 (Homo sapiens) (UniProt Q9UBN7).
T2 sequence (whole entry): T1 sequence (Q9UBN7 whole entry)
Nature of the assay: Inhibition of HDAC6 in human U937 cells assessed as increase in alpha-tubulin acetylation at Lys-40 residue at 30 uM after 18 hrs by Western blot method. It is filed as cell-based. The conditions noted are these: U-937. In outline:
(§2)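 U937 myeloid leukemia cells were treated with compound, with a 1% DMSO control. For the concentration series the range was 10–60 μM. Cells were then lysed, run on SDS-PAGE and Western blotted for acetyl-α-tubulin and acetyl-histone H3, with GAPDH as load control. Band intensities were quantified as fold increase, given as mean of four independent trials with standard error.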

A further assay has as its target T3, Histone deacetylase 8 (Homo sapiens, UniProt Q9BY41).
T3 sequence (Q9BY41 whole entry): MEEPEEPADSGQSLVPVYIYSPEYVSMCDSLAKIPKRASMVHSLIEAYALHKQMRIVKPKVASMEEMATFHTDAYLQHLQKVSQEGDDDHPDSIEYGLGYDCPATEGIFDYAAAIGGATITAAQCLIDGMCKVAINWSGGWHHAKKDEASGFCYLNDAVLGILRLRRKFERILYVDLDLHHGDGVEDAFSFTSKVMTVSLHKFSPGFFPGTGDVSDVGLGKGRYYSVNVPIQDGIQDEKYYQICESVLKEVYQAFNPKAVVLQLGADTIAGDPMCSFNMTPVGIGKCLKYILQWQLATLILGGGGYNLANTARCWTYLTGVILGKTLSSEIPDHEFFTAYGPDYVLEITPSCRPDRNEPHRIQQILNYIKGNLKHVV
Nature of the assay: Inhibition of full length human C-terminal His-tag HDAC8 expressed in baculovirus expression system preincubated for 15 mins followed by HDAC-Glo substrate addition measured after 30 to 45 mins by ELISA.

In assay [8] the target is T2, Protein deacetylase HDAC6 (Homo sapiens). Nature of the assay: Inhibition of HDAC6 in human HeLaS3 cells at 5 uM preincubated for 15 mins followed by HDAC-Glo substrate addition measured after 30 to 45 mins by ELISA. Type of assay: cell-based. The conditions noted are these: HeLa S3. In outline: (§3)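 ELISA-based HDAC activity assay using mammalian-derived HDAC1, -2, -3 and -6. Each analogue was screened at a single concentration, 5 or 10 μM. Data are mean percent deacetylase activity from at least three independent trials with standard error.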

In assay [9] the test system is HeLa S3. Nature of the assay: Selectivity ratio of IC50 for HDAC3 in human HeLaS3 cells to IC50 for full length human C-terminal His-tag HDAC8 expressed in baculovirus expression system.
A short description of assay [10]: cells. It is filed as functional, cell-based. The conditions noted are these: Homo sapiens, Jurkat, 44 h.
Assay [11] can be described thus: cells. It is filed as functional, cell-based. The conditions noted are these: Homo sapiens, U-937, 44 h.
Assay [12] in a line: Cytotoxicity against human Jurkat cells assessed as cell viability at 10 uM after 44 hrs by MTT assay relative to control. The conditions noted are these: read-out: Activity. It is filed as functional. In a few lines:
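MTT viability assay in Jurkat cells at 1 and 10 μM. Data are mean percent viability from at least three independent trials with standard error.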
On the technique in general: Tetrazolium assays rely on reduction of a dye to a coloured formazan, in cell work by metabolically active cells.

Assay [13] has as its target T2, Protein deacetylase HDAC6 (Homo sapiens). The experiment in a line: Inhibition of HDAC6 in human U937 cells assessed as increase in alpha-tubulin acetylation at Lys-40 residue after 18 hrs by Western blot method. Type of assay: cell-based. The conditions noted are these: U-937. In a few lines:
as §2
(A western blot detects proteins with antibodies after separation by electrophoresis.)

The nature of assay [14]: cells. The conditions noted are these: Homo sapiens, MOLM-13, 44 h. It is filed as functional, cell-based.
Assay [15] concerns the target T2, Protein deacetylase HDAC6 (Homo sapiens). The experiment in a line: Inhibition of HDAC6 in human HeLaS3 cells at 10 uM preincubated for 15 mins followed by HDAC-Glo substrate addition measured after 30 to 45 mins by ELISA. Type of assay: cell-based. The conditions noted are these: HeLa S3. In outline:
as §3

Chain of Histone deacetylase 2 (Q92769 whole entry): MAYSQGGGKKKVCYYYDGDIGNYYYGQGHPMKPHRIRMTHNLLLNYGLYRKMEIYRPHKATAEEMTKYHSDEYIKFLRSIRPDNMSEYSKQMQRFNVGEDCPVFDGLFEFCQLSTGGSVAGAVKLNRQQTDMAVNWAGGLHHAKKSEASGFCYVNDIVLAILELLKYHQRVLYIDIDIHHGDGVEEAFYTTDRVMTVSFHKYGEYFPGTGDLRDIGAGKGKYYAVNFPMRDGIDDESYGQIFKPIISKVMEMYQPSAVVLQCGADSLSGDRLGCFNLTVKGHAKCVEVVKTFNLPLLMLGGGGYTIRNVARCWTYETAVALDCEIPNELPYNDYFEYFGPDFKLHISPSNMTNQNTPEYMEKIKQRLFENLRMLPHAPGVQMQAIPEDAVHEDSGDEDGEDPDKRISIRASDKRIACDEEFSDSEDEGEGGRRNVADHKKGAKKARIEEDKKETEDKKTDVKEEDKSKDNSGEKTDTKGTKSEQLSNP

In general, IC50 refers to the midpoint of a concentration-inhibition curve. Read a high IC50 as weaker potency in that assay. For `O=C(CCCCCC(Cc1ccccc1)C(=O)NO)Nc1ccccc1` (stereo not drawn), the Ratio IC50 in the assay on HeLa S3 [1], in the assay on HeLa S3 [2], in the assay on HeLa S3 [3], with HeLa S3 [4], in the assay with HeLa S3 [5] and with HeLa S3 [9] was 33 to 92 in each case. The IC50 at Histone deacetylase 2 was found to be 110 µM; against Histone deacetylase 1, 84 µM; against Histone deacetylase 3 it was 91 µM; in assay [6], 1.5 µM; at Histone deacetylase 8, 1.2 µM. The inhibition result in [7] and in [8] was “Active” throughout.

Take `C=CCC(CCCCCC(=O)Nc1ccccc1)C(=O)NO` (stereo not drawn): the inhibition entry in assay [8] is “Active”.

As for `CC(CCCCCC(=O)Nc1ccccc1)C(=O)NO` (stereo not drawn), in assay [8], the inhibition entry was “Active”.

`CCCCCC(CCCCCC(=O)Nc1ccccc1)C(=O)NO` (stereo not drawn): the Ratio IC50 with HeLa S3 [1], in the assay with HeLa S3 [2], with HeLa S3 [3], with HeLa S3 [4], with HeLa S3 [5] and with HeLa S3 [9] was 33 to 92 each time. For the same compound, the IC50 was found to be 58 µM against Histone deacetylase 2; 48 µM against Histone deacetylase 1; 43 µM against Histone deacetylase 3; 0.85 µM in [6]; 1.3 µM at Histone deacetylase 8. Moreover, the inhibition entry in [7] and in [8] was “Active” each time.

For `CCC(CCCCCC(=O)Nc1ccccc1)C(=O)NO` (stereo not drawn), the inhibition entry in assay [8] was “Active”.

Usually EC50 stands for the concentration that produces a half-maximal response. Consider `CCCCCCC(CCCCCC(=O)Nc1ccccc1)C(=O)NO` (stereo not drawn), for which the Ratio IC50 in the assay on HeLa S3 [1], with HeLa S3 [2], in the assay with HeLa S3 [3], in the assay with HeLa S3 [4], in the assay on HeLa S3 [5] and in the assay with HeLa S3 [9] was 49 to 300 in each case. The EC50 in “cells [10]” is 11.8 µM; in the assay “cells [11]”, 13.8 µM; in “cells [14]”, 10.5 µM. The IC50 at Histone deacetylase 2 worked out at 180 µM; against Histone deacetylase 1 it was 180 µM; at Histone deacetylase 3, 98 µM; in [6], 0.6 µM; against Histone deacetylase 8, 2 µM. In addition, in [12], the viability at 10 µM amounted to 47%. Moreover, the inhibition result in assay [7] and in [8] was “Active” each time. For the same compound, the inhibition entry in [13] was “Dose-dependent effect”.

Regarding `CCCCCC[C@@H](CCCCCC(=O)Nc1ccccc1)C(=O)NO`, the Ratio IC50 in the assay on HeLa S3 [3], with HeLa S3 [5] and with HeLa S3 [9] was 106 to 187 in each case. Further, the half-inhibitory concentration (IC50) at Histone deacetylase 2 stood at 580 µM; against Histone deacetylase 1 it was 330 µM; on Histone deacetylase 3 it was 530 µM; on Histone deacetylase 8 it was 3.1 µM.

For `CCCCCC[C@H](CCCCCC(=O)Nc1ccccc1)C(=O)NO`, the IC50 against Histone deacetylase 8 was determined as 0.71 µM. This lies in the sub-micromolar range.

`CCCC(CCCCCC(=O)Nc1ccccc1)C(=O)NO` (stereo not drawn): in assay [8], the inhibition entry was “Active”.

For the compound `C#CCC(CCCCCC(=O)Nc1ccccc1)C(=O)NO` (stereo not drawn), the inhibition entry in [8] was “Active”.

For `CCCCC(CCCCCC(=O)Nc1ccccc1)C(=O)NO` (stereo not drawn), the inhibition entry in assay [15] is “Active”.

(Values after ChEMBL document CHEMBL3877334, “Structural Requirements of HDAC Inhibitors: SAHA Analogues Modified at the C2 Position Display HDAC6/8 Selectivity” (ACS Med Chem Lett, 2017).)
